Calls of active or inactive are those of the source. The calls are words filed in the database; no cut-off is given here.
Columns and labels:
MCF7 [1] = experiment: Cytotoxicity against human MCF7 cells at 10^-6 M after 72 hrs by MTS assay; format: functional; conditions: MCF7, 72 h, read-out: GI
SK-OV-3 [2] = experiment: Antiproliferative activity against human SKOV3 cells after 72 hrs by MTS assay; format: functional, cell-based; conditions: SK-OV-3, 72 h
In short: (§1)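 Cell lines grown in RPMI with 10% fetal calf serum plus penicillin, streptomycin and fungizone under 5% CO2. Compounds in DMSO (1% final; controls got DMSO alone) were added 24 h after plating. After 72 h exposure, MTS was added for 3 h at 37 °C and A490 read. Inhibition = (1 − OD treated/OD control)×100, in triplicate. IC50s came from separate duplicate dose-response experiments.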

MIA PaCa-2 [3] = experiment: Cytotoxicity against human MIAPaCa2 cells at 10^-6 M after 72 hrs by MTS assay; format: functional; conditions: MIA PaCa-2, 72 h, read-out: GI
HCT-15 [4] = experiment: Antiproliferative activity against human HCT15 cells after 72 hrs by MTS assay; format: functional, cell-based; conditions: HCT-15, 72 h; in short: as §1
HT-29 [5] = experiment: Cytotoxicity against human HT-29 cells at 10^-6 M after 72 hrs by MTS assay; format: functional; conditions: HT-29, 72 h, read-out: GI
In short: (§2)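 Cells grown in RPMI with 10% fetal calf serum, penicillin, streptomycin and fungizone under 5% CO₂. Plated in 96-well plates and dosed 24 h later with compound in DMSO (1% final DMSO; controls got DMSO alone). After 72 h, MTS was added for 3 h at 37 °C and A490 read. Inhibition = (1 − OD treated/OD control) × 100, in triplicate.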

SF-268 [6] = experiment: Cytotoxicity against human SF268 cells at 10^-5 M after 72 hrs by MTS assay; format: functional; conditions: SF-268, 72 h, read-out: GI
In short: (§3)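 Preliminary screen at 10^-5 and 10^-6 M. Cells were grown in RPMI with 10% fetal calf serum plus penicillin, streptomycin and fungizone under 5% CO₂, plated in 96-well plates, and dosed 24 h later from DMSO stocks (1% DMSO final, same in controls). After 72 h, MTS was added for 3 h at 37 °C and absorbance read at 490 nm. Inhibition was calculated as (1 − OD treated/OD control) × 100, in triplicate.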

K562 [7] = experiment: Cytotoxicity against human K562 cells at 10^-5 M after 72 hrs by MTS assay; format: functional; conditions: K562, 72 h, read-out: GI; in short: as §2
[8] = Antiproliferative activity against human HL60R cells after 72 hrs by MTS assay; format: functional, cell-based
A549 [9] = experiment: Cytotoxicity against human A549 cells at 10^-6 M after 72 hrs by MTS assay; format: functional; conditions: A549, 72 h, read-out: GI; in short: as §2
HT-29 [10] = experiment: Cytotoxicity against human HT-29 cells at 10^-5 M after 72 hrs by MTS assay; format: functional; conditions: HT-29, 72 h, read-out: GI; in short: as §2
[11] = Cytotoxicity against human MDA231 cells at 10^-5 M after 72 hrs by MTS assay; format: functional; conditions: MDA-MB-231, 72 h, read-out: GI; in short: as §3
HCT-116 [12] = experiment: Cytotoxicity against human HCT116 cells at 10^-6 M after 72 hrs by MTS assay; format: functional; conditions: HCT-116, 72 h, read-out: GI; in short: as §2
K562 [13] = experiment: Antiproliferative activity against human K562 cells after 72 hrs by MTS assay; format: functional, cell-based; conditions: K562, 72 h; in short: as §1
HL-60 [14] = experiment: Antiproliferative activity against human HL60 cells after 72 hrs by MTS assay; format: functional, cell-based; conditions: HL-60, 72 h; in short: as §1
HL-60 [15] = experiment: Cytotoxicity against human HL60 cells at 10^-6 M after 72 hrs by MTS assay; format: functional; conditions: HL-60, 72 h, read-out: GI; in short: as §2
PC-3 [16] = experiment: Antiproliferative activity against human PC3 cells after 72 hrs by MTS assay; format: functional, cell-based; conditions: PC-3, 72 h; in short: as §1
K562 [17] = experiment: Cytotoxicity against human K562 cells at 10^-6 M after 72 hrs by MTS assay; format: functional; conditions: K562, 72 h, read-out: GI; in short: as §2
HCT-15 [18] = experiment: Cytotoxicity against human HCT15 cells at 10^-6 M after 72 hrs by MTS assay; format: functional; conditions: HCT-15, 72 h, read-out: GI; in short: as §2
[19] = Cytotoxicity against human HL60R cells at 10^-6 M after 72 hrs by MTS assay; format: functional; conditions: read-out: GI; in short: as §2
HL-60 [20] = experiment: Cytotoxicity against human HL60 cells at 10^-5 M after 72 hrs by MTS assay; format: functional; conditions: HL-60, 72 h, read-out: GI; in short: as §2
MIA PaCa-2 [21] = experiment: Cytotoxicity against human MIAPaCa2 cells at 10^-5 M after 72 hrs by MTS assay; format: functional; conditions: MIA PaCa-2, 72 h, read-out: GI
PC-3 [22] = experiment: Cytotoxicity against human PC3 cells at 10^-5 M after 72 hrs by MTS assay; format: functional; conditions: PC-3, 72 h, read-out: GI; in short: as §3
HCT-15 [23] = experiment: Cytotoxicity against human HCT15 cells at 10^-5 M after 72 hrs by MTS assay; format: functional; conditions: HCT-15, 72 h, read-out: GI; in short: as §2
SK-OV-3 [24] = experiment: Cytotoxicity against human SKOV3 cells at 10^-5 M after 72 hrs by MTS assay; format: functional; conditions: SK-OV-3, 72 h, read-out: GI; in short: as §3
MCF7 [25] = experiment: Cytotoxicity against human MCF7 cells at 10^-5 M after 72 hrs by MTS assay; format: functional; conditions: MCF7, 72 h, read-out: GI
SK-OV-3 [26] = experiment: Cytotoxicity against human SKOV3 cells at 10^-6 M after 72 hrs by MTS assay; format: functional; conditions: SK-OV-3, 72 h, read-out: GI; in short: as §3
[27] = Cytotoxicity against human MDA231 cells at 10^-6 M after 72 hrs by MTS assay; format: functional; conditions: MDA-MB-231, 72 h, read-out: GI; in short: as §3
OVCAR-8 [28] = experiment: Cytotoxicity against human OVCAR8 cells at 10^-6 M after 72 hrs by MTS assay; format: functional; conditions: OVCAR-8, 72 h, read-out: GI; in short: as §3
SF-268 [29] = experiment: Cytotoxicity against human SF268 cells at 10^-6 M after 72 hrs by MTS assay; format: functional; conditions: SF-268, 72 h, read-out: GI; in short: as §3
[30] = Cytotoxicity against human HL60R cells at 10^-5 M after 72 hrs by MTS assay; format: functional, HL-60; conditions: read-out: GI; in short: as §2
A549 [31] = experiment: Cytotoxicity against human A549 cells at 10^-5 M after 72 hrs by MTS assay; format: functional; conditions: A549, 72 h, read-out: GI; in short: as §2
HCT-116 [32] = experiment: Cytotoxicity against human HCT116 cells at 10^-5 M after 72 hrs by MTS assay; format: functional; conditions: HCT-116, 72 h, read-out: GI; in short: as §2
SF-268 [33] = experiment: Antiproliferative activity against human SF268 cells after 72 hrs by MTS assay; format: functional, cell-based; conditions: SF-268, 72 h; in short: as §1
PC-3 [34] = experiment: Cytotoxicity against human PC3 cells at 10^-6 M after 72 hrs by MTS assay; format: functional; conditions: PC-3, 72 h, read-out: GI; in short: as §3
OVCAR-8 [35] = experiment: Antiproliferative activity against human OVCAR8 cells after 72 hrs by MTS assay; format: functional, cell-based; conditions: OVCAR-8, 72 h; in short: as §1
[36] = Antiproliferative activity against human MDA231 cells after 72 hrs by MTS assay; format: functional, cell-based; conditions: MDA-MB-231, 72 h; in short: as §1
OVCAR-8 [37] = experiment: Cytotoxicity against human OVCAR8 cells at 10^-5 M after 72 hrs by MTS assay; format: functional; conditions: OVCAR-8, 72 h, read-out: GI; in short: as §3
Ovis aries = organism: Ovis aries; experiment: Inhibition of sheep brain tubulin polymerization at 10 uM
In short: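 Microtubule protein from sheep brain, purified by two assembly/disassembly cycles (37 °C/0 °C), in 100 mM MES pH 6.6, 1 mM EGTA, 0.5 mM MgCl₂. Compounds in DMSO were tested at a single concentration, with incubation at 37 °C for 10 min and then 0 °C for 5 min before measuring assembly rate, following a modified Guénard protocol.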

| SMILES | inhibition of growth at 1 µM (MCF7 [1]) | inhibition of growth at 1 µM (MIA PaCa-2 [3]) | inhibition of growth at 1 µM (HT-29 [5]) | inhibition of growth at 10 µM (SF-268 [6]) | inhibition of growth at 10 µM (K562 [7]) | inhibition of growth at 1 µM (A549 [9]) | inhibition of growth at 10 µM (HT-29 [10]) | inhibition of growth at 10 µM [11] | inhibition of growth at 1 µM (HCT-116 [12]) | inhibition of growth at 1 µM (HL-60 [15]) | inhibition of growth at 1 µM (K562 [17]) | inhibition of growth at 1 µM (HCT-15 [18]) | inhibition of growth at 1 µM [19] | inhibition of growth at 10 µM (HL-60 [20]) | inhibition of growth at 10 µM (MIA PaCa-2 [21]) | inhibition of growth at 10 µM (PC-3 [22]) | inhibition of growth at 10 µM (HCT-15 [23]) | inhibition of growth at 10 µM (SK-OV-3 [24]) | inhibition of growth at 10 µM (MCF7 [25]) | inhibition of growth at 1 µM (SK-OV-3 [26]) | other results |
| --- | --- | --- | --- | --- | --- | --- | --- | --- | --- | --- | --- | --- | --- | --- | --- | --- | --- | --- | --- | --- | --- |
| COc1ccc(/C(=C2\O[C@@H]([C@H](O)CO)[C@H]3OC(C)(C)O[C@@H]23)c2cc(OC)c(OC)c(OC)c2)cc1O | 0% | 5% | 6% | 73% | 90% | 0% | 8% | 69% | 1% | 10% | 15% | 11% | 12% | 79% | 58% | 77% | 82% | 81% | 43% | 6% | IC50 (SK-OV-3 [2]): 6510 nM; IC50 (HCT-15 [4]): 630 nM; IC50 [8]: 1490 nM; IC50 (K562 [13]): 450 nM; IC50 (HL-60 [14]): 820 nM; IC50 (PC-3 [16]): 690 nM; inhibition of growth at 1 µM [27]: 0%; inhibition of growth at 1 µM (OVCAR-8 [28]): 1%; inhibition of growth at 1 µM (SF-268 [29]): 16%; inhibition of growth at 10 µM [30]: 95%; inhibition of growth at 10 µM (A549 [31]): 58%; inhibition of growth at 10 µM (HCT-116 [32]): 58%; IC50 (SF-268 [33]): 1100 nM; inhibition of growth at 1 µM (PC-3 [34]): 0%; IC50 (OVCAR-8 [35]): 2970 nM; IC50 [36]: 610 nM; inhibition of growth at 10 µM (OVCAR-8 [37]): 95% |
| COc1cc(C(=C(COC(C)=O)COC(C)=O)c2ccc3c(c2)OCO3)cc(OC)c1OC | 0% | 0% | 0% | 20% | 26% | 0% | 0% | 17% | 0% | 17% | 5% | 9% | 9% | 30% | 0% | 13% | 22% | 7% | 11% | 3% | tubulin polymerization inhibition call (active/not active) (Ovis aries): inactive; inhibition of growth at 1 µM [27]: 0%; inhibition of growth at 1 µM (OVCAR-8 [28]): 0%; inhibition of growth at 1 µM (SF-268 [29]): 24%; inhibition of growth at 10 µM [30]: 24%; inhibition of growth at 10 µM (A549 [31]): 12%; inhibition of growth at 10 µM (HCT-116 [32]): 0%; inhibition of growth at 1 µM (PC-3 [34]): 3%; inhibition of growth at 10 µM (OVCAR-8 [37]): 0% |
| COc1cc(C(=C(COC(C)=O)COC(C)=O)c2cc(OC)c(OC)c(OC)c2)cc(OC)c1OC | 5% | 0% | 0% | 53% | 29% | 0% | 4% | 69% | 0% | 15% | 12% | 19% | 11% | 39% | 10% | 44% | 48% | 23% | 44% | 8% | tubulin polymerization inhibition call (active/not active) (Ovis aries): inactive; inhibition of growth at 1 µM [27]: 0%; inhibition of growth at 1 µM (OVCAR-8 [28]): 0%; inhibition of growth at 1 µM (SF-268 [29]): 26%; inhibition of growth at 10 µM [30]: 36%; inhibition of growth at 10 µM (A549 [31]): 22%; inhibition of growth at 10 µM (HCT-116 [32]): 17%; inhibition of growth at 1 µM (PC-3 [34]): 7%; inhibition of growth at 10 µM (OVCAR-8 [37]): 24% |

Reference: ChEMBL document CHEMBL1828575, “Design, synthesis and antiproliferative activities of biarylolefins based on polyhydroxylated and carbohydrate scaffolds” (Eur J Med Chem, 2011)
